Only some compounds are listed: those with a hit (about 3.9% of all), similar ones and a draw of the others.
NF-kB expr up = NF-kB expression increase, human neuronal cells; NF-kB reporter expression; stronger effect = higher value; fold change at 12.5 µM; 190,000 tested, 1.6% active; AID 1239; in the data active means fold change above about 3.3
STAT1 activator = activators of IFN-gamma induced STAT1 signaling | 200,000 tested, 2.6% active | activation (% of control), % at 5.5 µM | AID 932 | NIH 3T3 STAT1-luciferase reporter, luminescence; 100% = IFN-gamma alone, no compound;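 active means activation above the screen-wide mean activation plus 3 SD, cut at about 130% in these data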;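 further: raw ratio to IFN-gamma control signal so 100% means no change and 0% no light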
STAT1 inh = STAT1 signaling inhibition. NIH 3T3 STAT1-luciferase reporter, IFN-gamma, luminescence. inhibition, % at 5.5 µM. 200,000 tested, 0.35% active;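 active means inhibition above a set limit, the mean inhibition across all tested compounds plus 3 SD, cut at about 34% in these data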;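 further: 0% = IFN-gamma with DMSO and 100% = IFN-gamma with 300 µM nifuroxazide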
APP 5'UTR act = activates APP 5'UTR luciferase reporter; activation, % at 2 µM; SH-SY5Y APP 5'UTR luciferase reporter, luminescence; zero percent = DMSO vehicle wells; 190,000 tested, 1% active; AID 1276;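 active means activation above a set limit, based on mean plus 3 SD of controls, cut at about 140% in these data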
STAT3 activator = increases IL-6 driven STAT3 reporter signal; 190,000 tested, 0.91% active; activation (% of control), % at 5.6 µM; U3A cells, IL-6 STAT3-luciferase reporter, luminescence; 100% = signal with IL-6 EC80 alone; AID 871;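 active means activation above the screen-wide mean of compound activation plus 3 SD, cut at about 130% in these data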;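 further: 0% = background luminescence of wells with medium and substrate only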
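Assay system – human STAT1-deficient U3A cells with stable STAT3-luciferase reporter · Also added – IL-6 (33 ng/mL) · Schedule – compound 1 h, then IL-6 6 h at 37 °C · Technique – reporter luminescence signal · Evaluation – % activation versus median of IL-6-stimulated wells · Benchmarks – IL-6-only wells as 100% reference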
Pf gamet viab = inhibitors of late stage P. falciparum gametocyte viability. P. falciparum stage V gametocytes, ATP luminescence, 24 h. inhibition, % at 10.9 µM. 150,000 tested, 0.065% active;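 active means inhibition above the mean plus 3 SD of compounds within the control limits, set per campaign, cut at about 38% in these data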;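 further: 0% = DMSO wells and 100% = medium only without gametocytes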
The depositor's hits bear a star; · = no result given.

SMILES	NF-kB expr up	STAT1 activator	STAT1 inh	APP 5'UTR act	STAT3 activator	Pf gamet viab
COC(=O)Cc1ccc(NC(=O)c2ccc(C(C)(C)C)cc2)cc1	0.54	58	44*	-84	30	-5
O=C(CSc1nc(Nc2ccccc2)nc(N2CCOCC2)n1)Nc1ccccc1Cl	6.7*	98	2	-12	103	·
Clc1ccc(-c2ccnc(-n3cccc3)n2)s1	1.2	98	1	13	131	15
Cc1csc(Nc2ccc(Cl)cc2)n1	2.3	138*	-46	47	96	10
C[n+]1c(/C=C/c2ccc3c(c2)OCO3)ccc2ccccc21	0.58	115	-18	185*	94	-1
COc1ccc(-c2cc3ncc(C(C)=O)c(C)n3n2)cc1	2.8	135*	-37	141*	87	·
Cc1ocnc1C(=O)Nc1ccc(Cl)cc1	1.8	131*	-33	28	97	8
CCOCC(=O)Nc1c(C(=O)Nc2ccccc2OC)oc2ccccc12	1.2	106	-6	9	91	-45
COCCNC(=S)NNc1ccccc1[N+](=O)[O-]	1.1	102	-4	42	136*	10
CCCNC(=O)CSCc1nc(-c2ccc(SC)cc2)oc1C	1.1	87	13	8	95	-3
COc1cccc(C(=O)Nc2sc(C(C)C)cc2C(N)=O)c1OC	·	·	·	·	·	-5
O=c1oc2ccccc2cc1-c1ccc(O)cc1	2.6	134*	-33	47	110	-2
COC(=O)c1cn[nH]c1NC(=S)Nc1ccc(Cl)c(Cl)c1	0.91	145*	-49	222*	77	·
CC(=O)NC1=NN(C(C)=O)C(c2ccc(C)cc2)S1 (stereo not given)	1.3	98	1	15	102	-76
O=C(N/N=C1/SCC(=O)N1Cc1ccco1)c1ccccc1F	0.94	96	2	15	99	-11
COc1ccccc1NC(=O)c1csc2c1CCCC2	1.3	100	0	16	91	-18
O=C1c2ccccc2C(=O)N1CCCOc1ccccc1	2.1	124	-32	10	98	3
CCn1c2ccccc2c2cc(NC(=O)c3cc(OC)cc(OC)c3)ccc21	4*	97	3	-95	128	12
COc1ccc(/C=N/NC(=O)c2ccc(Br)cc2)c(OC)c1	1.1	113	-17	-6	96	·
Cc1ccc(F)cc1NC(=O)CSc1ncccn1	1.1	110	-13	-3	103	·
Cc1cccc(OCCN2C(=O)c3ccccc3C2=O)c1	1.9	140*	-46	18	109	38
Clc1cc(Cl)c(OCc2nc(-c3ccccn3)no2)cc1Cl	5.2*	132*	-35	83	91	-12
Nc1ccc2c(c1)OC1(CCCCC1)O2	0.97	103	-6	22	135*	5
CC(/C=N/NC(=O)c1ccco1)=C\c1ccccc1	5.9*	108	-9	161*	68	2
O=C(/C=C/c1cccc([N+](=O)[O-])c1)Nc1ccccn1	0.75	110	-9	54	82	0
SMILES	NF-kB expr up	STAT1 activator	STAT1 inh	APP 5'UTR act	STAT3 activator	Pf gamet viab
CN(C)S(=O)(=O)c1ccc(C(=O)Nc2nc3ccccc3[nH]2)cc1	1.2	143*	-51	101	100	1
N#Cc1c(Cl)cccc1Oc1ccc(S(=O)(=O)Nc2ccccc2)cc1	·	·	·	·	·	-4
O=C1CC(c2ccco2)CC(O)=C1C=Nc1cc(Cl)ccc1Cl (stereo not given)	1.1	101	-1	3	99	15
CC1=C(C(=O)OCC2CCCO2)C(c2ccc(C)cc2)C2=C(CC(C)(C)CC2=O)N1 (stereo not given)	0.57	95	4	29	101	0
O=S(=O)(c1ccc(-c2ccccn2)s1)N1CCC2(CC1)OCCO2	·	·	·	·	·	7
Cc1cc(/C=C\c2ccccc2)nc2ccccc12	1.3	143*	-49	130	130	-7
O=C1CC(c2ccco2)CC(O)=C1C=Nc1cc(Cl)ccc1O (stereo not given)	3.4*	91	10	1	108	·
C/C(CC(=O)NC1CCCCC1)=N\NC(=O)c1ccccn1	1	130*	-34	156*	104	2
CC(=O)N(Cc1ccccc1)c1nc(-c2ccccc2)cs1	1.1	116	-19	-8	108	-7
O=C(Nc1ccccc1)OCCCc1ccccc1	2.6	140*	-45	33	92	-1
CCCC(=O)Nc1nc2ccc(OC)cc2s1	3.1	144*	-46	61	94	·
O=C(O)c1ccc(/C=N/Nc2ccc(F)cc2F)cc1	12*	115	-17	170*	118	-48
O=C(CSc1nc2ccccc2s1)N1c2ccccc2Sc2ccc(Cl)cc21	1	90	11	-2	91	·
CCc1ccc(NC(=O)C(=O)NCC2CCCO2)cc1 (stereo not given)	2.5	131*	-34	114	93	-23
O=C(Nc1ccc2c(c1)OCCO2)c1c(F)cccc1F	4*	123	-24	112	96	·
O=C(CSc1nnc(-c2cccc(Cl)c2)o1)Nc1ccc2c(c1)OCCO2	1.8	107	-10	159*	97	·
O=C(CNC(=O)c1cccs1)c1ccc(F)cc1	4*	128	-23	158*	70	·
COC(=O)C1Cc2ccccc2CN1C(=O)CCl (stereo not given)	1.3	83	17	-5	98	-3
CS(=O)(=O)c1ccc2nc(NC(=O)C3CCCO3)sc2c1 (stereo not given)	0.98	124	-29	32	99	1
O=C(CSc1nnc2ccccn12)Nc1cccc(-c2nc3ccccc3s2)c1	1.3	136*	-40	137*	108	2
O=C1[C@@H]2Cc3c([nH]c4ccccc34)[C@@H](c3ccccc3)N2C(=O)[C@@H]2Cc3c([nH]c4ccccc34)[C@@H](c3ccccc3)N12	1.6	104	-5	-4	137*	·
CC(=O)c1ccc(NC(=O)c2noc3c2CCC3)cc1	4.8*	51	53*	138*	46	-24
COC(=O)c1nnn(-c2ccsc2C(=O)OC)c1C(=O)OC	1.2	98	2	-2	104	27
O=C1NC(c2ccccc2Cl)Nc2ccccc21 (stereo not given)	1.1	96	5	-5	124	·
Cc1ccc(Nc2cc(-n3cccn3)ncn2)c(C)c1	3.5*	141*	-45	128	103	11
SMILES	NF-kB expr up	STAT1 activator	STAT1 inh	APP 5'UTR act	STAT3 activator	Pf gamet viab
Cc1cccc(OCCCn2c(=O)sc3ccccc32)c1	1.8	128	-30	8	88	1
CC(C)C(=O)Nc1ccccc1C(=O)OCC(=O)c1ccc2c(c1)OCCO2	0.85	139*	-43	31	102	·
O=C(CSC1=NCCN1)Nc1cccc(C(F)(F)F)c1	1.2	142*	-44	-2	106	17
CC(C)Sc1nc2ccccc2[nH]1	1.1	87	13	7	102	·
Cc1ccc(OCC(=O)Nc2ccc(F)cc2)c([N+](=O)[O-])n1	1.2	142*	-46	68	99	-5
C/C(Cc1ccccc1)=N\NC(=O)C1CCCCC1	1.1	101	0	-13	106	16
Clc1ccc(-c2nc3nc4ccccc4nc3n2Cc2ccco2)cc1	3.7*	127	-30	51	100	·
Cc1ccc(C)c(Nc2nc3ccccc3[nH]2)c1	·	·	·	·	·	21

Screening data (PubChem BioAssay)
